In article PMC3940261 (Integrative biology : quantitative biosciences from nano to …, 2014):

Key:
aminopeptidase N (CD 13) = conditions: in vitro; cited from earlier work
leucine aminopeptidase = conditions: in vitro; cited from earlier work
LTA4 hydrolase = conditions: in vitro; cited from earlier work
[1] = target: purine-sensitive aminopeptidase (PuSA); conditions: in vitro; cited from earlier work
[2] = system: degradation of a fluorogenic reporter; conditions: 24 h exposure to media containing 1 μM Tosedostat; cited from earlier work
[3] = system: peptidase activity in U937 cells; format: cell-based, human; conditions: ensemble lysates, commercial capillary electrophoresis system
Outline: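 U937 cells were cultured long-term with the test compound (1, 2, 4, 8, 16 μM; DMSO ≤0.1%) or DMSO vehicle. A FAM-labelled reporter peptide (100 μM) and a carboxyfluorescein internal standard (20 μM) were loaded by pinocytosis for 10 min at 37 °C; hypotonic lysis set t = 0. Cells were held at 10⁶ cells/mL for 1 h at room temperature, then heat-lysed at 95 °C for 4 min. Supernatant was run on a bare 30-cm, 30-μm i.d. capillary, spiked with intact-substrate and K-FAM standards, and peaks were Gaussian-fitted.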

[4] = system: four common aminopeptidases; conditions: cited from earlier work
[5] = system: peptidase activity in U937 cells; assay: Single-cell chemical cytometry of fluorescent reporter peptide degradation; format: cell-based, human; conditions: for most common fragment peak pattern: single U937 cells

Row | SMILES | IC50 (aminopeptidase N (CD 13)) | IC50 (leucine aminopeptidase) | IC50 (LTA4 hydrolase) | IC50 [1] | inhibition of degradation of a fluorogenic reporter [2] | number of fluorescent fragment peaks from drug-treated cells [3] | IC50 [4] | peptidase activity in drug-treated cells relative to a vehicle control ([5]; at all doses (1, 2, 4, 8, 16 μM)) | most common fragment peak pattern ([5]; dose 1 μM) | most common fragment peak pattern ([5]; dose 2 μM) | most common fragment peak pattern ([5]; dose 4 μM) | most common fragment peak pattern ([5]; dose 8 μM)
1 | CC(C)C[C@@H](C(=O)N[C@H](C(=O)O)c1ccccc1)[C@H](O)C(=O)NO [active form of Tosedostat] | nanomolar range | nanomolar range | nanomolar range | nanomolar range | – | – | – | – | – | – | – | –
2 | CC(C)C[C@@H](C(=O)N[C@H](C(=O)OC1CCCC1)c1ccccc1)[C@H](O)C(=O)NO [Tosedostat] | – | – | – | – | 50% | ≤ 8 fluorescent fragment peaks | nanomolar-range | inhibited | 3 peaks | 3 peaks | 2 peaks | 2 peaks
